Assay outcomes (PubChem)
HSF1 inhib = HSF1 inhibition; hit rate 0.77% among 300,000; activity change, negative = inhibition, % at 7.5 µM (by protocol); NIH3T3-HGL HSE-luciferase, MG132-induced, luminescence 8 h; active compounds read low;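 active means more than half of replicate wells show activity change below -50%, luminescence cut by over half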;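 further: luciferase reports HSF-1 transcriptional activity via heat shock element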
Hsp70 activator = transcriptional activators of Hsp70; HeLa Hsp70 promoter luciferase reporter, luminescence; scaled: vehicle 0, proteasome-inhibitor control 100%; activation, % at 10 µM; hit rate 0.04% among 200,000;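 active means activation above the mean across all tested compounds plus 3 SD, cutoff set per campaign, cut at about 5.5% in these data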
HSF1 activator = increases HSF-1 driven luciferase reporter signal; AID 504408; NIH3T3-HGL HSF-1 luciferase reporter, MG132, 8 h; 100% = twice DMSO control signal; hit rate 1.7% among 300,000; activation, % at 9 µM;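 active means mean replicate activation of at least 50% with a set share of replicates each reaching 50%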
L major viab = reduces viability of Leishmania major promastigotes; hit rate 9% among 200,000; resazurin fluorescence viability; inhibition, % at 10 µM; in the data active means inhibition above about 50%;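 further: promastigotes grown with compound for 44 hours at 28 °C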
T cruzi repl = blocks replication of Trypanosoma cruzi; T. cruzi beta-gal in NIH3T3, luminescence, 90 h; inhibition, % (test concentration not listed); hit rate 1.4% among 300,000; AID 1885;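 active means mean inhibition across valid replicates above about 55%, limit read from the data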;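 further: signal also drops with host cell toxicity which is not excluded here; higher percent means less beta-gal luminescence so fewer parasites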
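System: Mouse NIH/3T3 fibroblasts infected with β-gal-expressing T. cruzi Tulahuen C4 | Quantity: NIH/3T3 cells, 5,000 per well | Reagent: 5000 reporter trypomastigotes per well | Dosing: Compound pinned at 50 nL/well, DMSO | Schedule: 3 h host attachment, then at least 90 h co-culture | Detection: GalScreen luminescence, 60 min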
Numbers stand for hits. The full list was thinned out, with hits kept by preference.

What do the screens show for `O=C(CN1CCOCC1)NN=C1CCCCCCCCCCC1`?
HSF1 inhib: inactive; Hsp70 activator: inactive; HSF1 activator: inactive; L major viab: 52.0; T cruzi repl: inactive

How did C/C(Cn1nnc([N+](=O)[O-])n1)=N\NC(=O)c1ccc(Cl)c(Cl)c1 do in these assays?
HSF1 inhib: inactive; Hsp70 activator: inactive; HSF1 activator: inactive; L major viab: inactive; T cruzi repl: 65.8

What do the screens show for `Cc1ccc(C(=O)N2CCN(C34CC5CC(CC(C5)C3)C4)CC2)o1`?
HSF1 inhib: inactive; HSF1 activator: inactive; T cruzi repl: inactive

What do the screens show for `Cc1ccccc1N=Nc1c(O)n(C)c2ccccc12`?
HSF1 inhib: inactive; HSF1 activator: inactive; T cruzi repl: inactive

How did CCCCCc1ccc(S(=O)(=O)NCCc2ccncc2)cc1 do in these assays?
HSF1 inhib: inactive; Hsp70 activator: inactive; HSF1 activator: inactive; L major viab: 77.8; T cruzi repl: inactive

What do the screens show for `O=C(Nc1ccc(F)cc1)c1ccc(Br)c(S(=O)(=O)N2CCOCC2)c1`?
HSF1 inhib: inactive; HSF1 activator: inactive; T cruzi repl: inactive

What do the screens show for `CN1CCC(=NOc2ccc([N+](=O)[O-])cc2)CC1`?
HSF1 inhib: inactive; Hsp70 activator: inactive; HSF1 activator: inactive; L major viab: inactive; T cruzi repl: inactive

How did CCc1nc(CN2CCCC(C(=O)c3ccc4c5c(cccc35)CC4)C2)c(C)[nH]1 (stereo not given) do in these assays?
HSF1 inhib: inactive; Hsp70 activator: inactive; HSF1 activator: inactive; L major viab: 99; T cruzi repl: inactive

Results for CC(=O)N1CCCc2cc(S(=O)(=O)N3CCCC(C(=O)Nc4ccccc4C)C3)ccc21 (stereo not given) ?
HSF1 inhib: inactive; HSF1 activator: inactive; T cruzi repl: inactive

How did O=C(NC(=S)N(CCO)Cc1ccccc1)c1ccc(S(=O)(=O)N2CCCC2)cc1 do in these assays?
HSF1 inhib: inactive; Hsp70 activator: inactive; HSF1 activator: inactive; L major viab: inactive; T cruzi repl: inactive

How did O=C(Oc1ccccc1F)c1ccc2c(=O)n3c(nc2c1)CCC3 do in these assays?
HSF1 inhib: inactive; HSF1 activator: inactive; T cruzi repl: inactive

Results for CC(=O)n1cc([C@H]2C=C(C(=O)N3CCN(Cc4ccc5c(c4)OCO5)CC3)O[C@@H](OCc3ccc(CO)cc3)C2)c2ccccc21 ?
HSF1 inhib: inactive; Hsp70 activator: inactive; HSF1 activator: inactive; L major viab: 76.2; T cruzi repl: 56.0

How did Cc1cc(C)n2nc(/C(C#N)=C/c3ccccn3)c(C#N)c2n1 do in these assays?
HSF1 inhib: inactive; Hsp70 activator: inactive; HSF1 activator: 99; L major viab: 97; T cruzi repl: inactive

How did O=C(NCCCn1ccnc1)/C(=C\c1cccs1)NC(=O)c1ccco1 do in these assays?
HSF1 inhib: inactive; Hsp70 activator: inactive; HSF1 activator: inactive; L major viab: 56; T cruzi repl: inactive

How did CC1(C)CNC(=O)c2sc(NC(=O)c3ccccc3)nc2C1 do in these assays?
HSF1 inhib: inactive; Hsp70 activator: inactive; HSF1 activator: inactive; L major viab: inactive; T cruzi repl: inactive

Results for CC(=O)N(NC(=O)c1ccc(C)cc1)C1CC(=O)N(c2ccccc2Cl)C1=O (stereo not given) ?
HSF1 inhib: inactive; Hsp70 activator: inactive; HSF1 activator: inactive; L major viab: inactive; T cruzi repl: inactive

Results for Cc1cc(=O)[nH]c(SCC(=O)Nc2nc(-c3ccccc3)c(-c3ccccc3)o2)n1 ?
HSF1 inhib: inactive; Hsp70 activator: inactive; HSF1 activator: inactive; L major viab: inactive; T cruzi repl: inactive

How did CC(C)(C)c1[nH]nc2c1C(C1C=CCCC1)C(C#N)=C(N)O2 (stereo not given) do in these assays?
HSF1 inhib: inactive; Hsp70 activator: inactive; HSF1 activator: inactive; L major viab: 83; T cruzi repl: inactive

Results for O=C(CCNc1ccc(F)cc1)c1cccc([N+](=O)[O-])c1 ?
HSF1 inhib: inactive; Hsp70 activator: inactive; HSF1 activator: inactive; L major viab: 96.5; T cruzi repl: inactive

How did Cc1ccc(NC(=O)CN(C)Cc2nc3ccccc3c(=O)[nH]2)c(Br)c1 do in these assays?
HSF1 inhib: inactive; Hsp70 activator: inactive; HSF1 activator: 53; L major viab: inactive; T cruzi repl: inactive

How did COc1ccccc1C(=O)Nc1cc(-c2ccc(C)cc2)no1 do in these assays?
HSF1 inhib: inactive; HSF1 activator: inactive; T cruzi repl: inactive

What do the screens show for `Cc1ccc(NC(=O)c2ccc(CN3CCN(C)CC3)cc2)cc1Nc1nccc(-c2cccnc2)n1`?
HSF1 inhib: inactive; HSF1 activator: inactive; T cruzi repl: inactive

What do the screens show for `CCCN(CCC)c1nc(N)c(C#N)c(CC#N)c1C#N`?
HSF1 inhib: inactive; Hsp70 activator: inactive; HSF1 activator: 115.0; L major viab: inactive; T cruzi repl: inactive

Results for CNC(=O)CSc1nc2[nH]ncc2c(=O)[nH]1 ?
HSF1 inhib: inactive; Hsp70 activator: inactive; HSF1 activator: inactive; L major viab: inactive; T cruzi repl: inactive

Results for Cc1ccc(SCC(=O)N/N=C/c2ccco2)cc1 ?
HSF1 inhib: inactive; HSF1 activator: 58.8; T cruzi repl: inactive

Results for O=C(NCCc1cn2ccccc2n1)c1cc(COc2c(F)cccc2F)on1 ?
HSF1 inhib: inactive; Hsp70 activator: inactive; HSF1 activator: inactive; L major viab: 51.6; T cruzi repl: inactive

How did O=C(CNC(=O)C1COc2ccccc2O1)N/N=C/c1ccc(O)cc1O (stereo not given) do in these assays?
HSF1 inhib: inactive; Hsp70 activator: inactive; HSF1 activator: inactive; L major viab: 98.0; T cruzi repl: inactive

What do the screens show for `O=C(NCc1ccccc1)c1nc(S(=O)(=O)Cc2ccccc2)ncc1Cl`?
HSF1 inhib: inactive; HSF1 activator: 147; T cruzi repl: inactive

What do the screens show for `CN(CCC(=O)c1ccccc1)CCC(=O)c1ccccc1`?
HSF1 inhib: inactive; HSF1 activator: inactive; T cruzi repl: inactive

How did Cc1ccc(OCCC(=O)OCC(=O)N2CCN(S(=O)(=O)c3ccc(C)cc3)CC2)cc1 do in these assays?
HSF1 inhib: inactive; HSF1 activator: inactive; T cruzi repl: inactive

How did Cc1nc(NC(=O)c2ccccc2)sc1-c1csc(NCCc2ccccc2)n1 do in these assays?
HSF1 inhib: inactive; Hsp70 activator: inactive; HSF1 activator: inactive; L major viab: 100; T cruzi repl: 69

How did CCS(=O)(=O)N1CCC(NC(=O)C(Cc2cccc(OC)c2OC)NC(C)=O)CC1 (stereo not given) do in these assays?
HSF1 inhib: inactive; HSF1 activator: inactive; T cruzi repl: inactive

How did CNc1ccc(Br)cc(C(=O)/C=C/c2cc(OC)ccc2OC)c1=O do in these assays?
HSF1 inhib: inactive; Hsp70 activator: inactive; HSF1 activator: inactive; L major viab: 89; T cruzi repl: inactive
